From PubChem BioAssay
PPC-1+TRAIL kill = compounds killing PPC-1 cancer cells with TRAIL present (potentiator screen, no TRAIL-free arm) | cell killing (% activity), % at 4 µM or 5 µM | PPC-1 cells + TRAIL, ATPLite viability luminescence | AID 1443 | 0.41% of 220,000 active;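 active = cell killing above 50% in the first pass at 4 µM, then a duplicate retest at 5 µM averaging 50% or more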
C8 TRAIL sens = caspase-8 TRAIL sensitization. NB7+C8 cells + TRAIL, ATPlite viability luminescence. 1% of 360,000 active. AID 624354. inhibition (viability loss, TRAIL sensitization), % at 10 µM;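 active = compounds causing at least 50% loss of cell viability in the single-dose screen, relative to plate controls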
FLuc inh counter = Photinus pyralis luciferase inhibition counter-screen; inhibition, % at 10 µM; ATPLite firefly luciferase biochemical luminescence, 10 min; AID 1006; P08659; 1.5% of 200,000 active;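 active = inhibition above about 50% when tested at 10 µM, limit read from the data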
Target sequence (P08659 whole entry, looked up): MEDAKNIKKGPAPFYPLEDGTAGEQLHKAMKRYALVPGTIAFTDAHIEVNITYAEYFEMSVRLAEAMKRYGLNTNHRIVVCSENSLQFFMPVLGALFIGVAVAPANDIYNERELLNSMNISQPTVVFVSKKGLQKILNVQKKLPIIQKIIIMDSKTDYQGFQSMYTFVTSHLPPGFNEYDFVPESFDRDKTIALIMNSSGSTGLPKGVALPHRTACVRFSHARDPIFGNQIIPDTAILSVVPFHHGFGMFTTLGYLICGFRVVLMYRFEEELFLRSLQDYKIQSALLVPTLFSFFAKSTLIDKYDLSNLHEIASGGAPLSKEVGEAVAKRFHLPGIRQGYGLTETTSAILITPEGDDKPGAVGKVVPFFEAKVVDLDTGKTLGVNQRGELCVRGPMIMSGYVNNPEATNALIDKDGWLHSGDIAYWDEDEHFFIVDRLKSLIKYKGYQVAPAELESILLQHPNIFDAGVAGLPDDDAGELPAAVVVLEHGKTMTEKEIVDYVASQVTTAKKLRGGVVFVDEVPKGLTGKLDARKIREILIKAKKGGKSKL
FLuc act counter = firefly luciferase counter-screen for stimulation assays; P08659; ATPlite luciferase biochemical, luminescence, 10 min; 0 = ATP-free wells, 1 = DMSO control; AID 1027; activation factor at 10 µM; 200,000 tested, under 10 active;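 active = luciferase activation factor, scaled between plate controls, of at least 2 with compound at 10 µM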
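test system = cell-free luciferase reagent | medium = PBS as buffer for the ATP substrate | dosing = test compounds dosed from 2 mM stocks in 100% DMSO | incubation = 10 min at ambient temperature | detection = luminescence measurement of luciferase light output | benchmarks = low control with PBS replacing ATP, high control enzyme plus ATP without compound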
HSP90 refold inh = inhibitors of HSP90 luciferase refolding in rabbit reticulocyte lysate | luciferase refolding luminescence, 3 h | inhibition, % at 5.6 µM | 0.91% of 290,000 active;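 active = inhibition above the screen-wide mean plus 3 SD, computed separately per campaign, cut at about 16% in these data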;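 note: inhibitors lower the luminescence because luciferase stays unfolded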
Numbers stand for hits; n = inactive; x = no result shown. In the library only some 2% were active in any assay of this set; here they are far more common.

SMILES	PPC-1+TRAIL kill	C8 TRAIL sens	FLuc inh counter	FLuc act counter	HSP90 refold inh
CCOC(=O)CNC(=O)CSc1nnc(NC(=O)c2ccccc2Cl)s1	n	n	68.6	n	n
COc1ccccc1C(=O)NNC(=O)c1cccc(O)c1	x	50	x	x	n
Cc1nnc(SCC(=O)Nc2cccc(Cl)c2)n1CC1CCCO1 (stereo not drawn)	x	n	x	x	n
Oc1c(Br)cc(C=Nc2ccc3nc(-c4ccccc4)[nH]c3c2)c(O)c1Br	n	x	56	n	n
Cc1coc2c1C(=O)C(=O)c1c-2ccc2c(C)cccc12	n	54	x	x	x
CCOc1ccc(C(=O)NC(Cc2ccccc2)C(=O)OC)cc1 (stereo not drawn)	n	n	53	n	n
O=C(Oc1ccc2ccccc2c1Cl)N1CCCCCC1	n	53	n	n	n
Cc1nnc(NC(=O)c2nc(S(=O)(=O)Cc3ccccc3C)ncc2Cl)s1	x	97	x	x	n
COCCn1c(=S)[nH]c2sc3c(c2c1=O)CCC(C)C3 (stereo not drawn)	x	n	x	x	n
O=C(CSc1ccc([N+](=O)[O-])cn1)Nc1ccc2c(c1)OCCO2	n	n	n	n	n
CC(C)Cc1nc2oc3c(Cl)ncnc3c2c2c1CCC2	n	85.4	n	n	n
Cc1ccc(NC(=O)c2ccccc2F)nc1	n	n	52.2	n	n
O=C(N/N=C/c1ccco1)c1ccncc1	n	n	n	n	n
Cc1ccc(-n2c(C)cc(C(=O)COC(=O)c3ccc[nH]c3=O)c2C)cc1	n	60.8	81.2	n	n
O=C(Oc1c(CN2CCOCC2)cc(Cl)c2cccnc12)c1ccc(F)cc1	n	55	n	n	n
CC(=O)Nc1ccc(N=Cc2c(O)c(C(=O)Nc3ccccc3)cc3ccccc23)cc1	n	x	95	n	n
O=C(/C=C/c1ccco1)Nc1scc(-c2ccccc2)c1C(=O)O	n	54	x	x	n
Cc1ccc(C(=O)NNC(=S)Nc2cccc3ccccc23)s1	n	n	58	n	n
COc1ccc(CNC(=O)N2CCc3ccccc3C2)cc1Cl	x	n	x	x	16
O=C(CCC1CCCN(C(=O)c2ccc3c(c2)OCO3)C1)N1CCN(c2ccccn2)CC1 (stereo not drawn)	n	n	n	n	n
Cc1nc(-c2ccc(NC(=O)C3CCCCC3)cc2)cs1	n	n	n	n	n
CC(=N/O)/C(C)=N\NC(=O)c1ccccn1	n	n	51	n	n
CC(=O)c1cccc(NC(=O)CSc2ccc(-c3ccco3)nn2)c1	x	n	x	x	n
Nc1nc2c(ncn2[C@@H]2O[C@H](CNC(=O)[C@H](N)Cc3cncn3COCc3ccccc3)[C@@H](O)[C@H]2O)c(=O)[nH]1	x	n	x	x	x
COc1cc2nc(SCc3ccc(C(F)(F)F)cc3)n(Cc3cccs3)c(=N)c2cc1OC	n	n	n	n	n
SMILES	PPC-1+TRAIL kill	C8 TRAIL sens	FLuc inh counter	FLuc act counter	HSP90 refold inh
CC1(C(=O)O)CCN1C(=O)c1ccccc1F (stereo not drawn)	x	n	x	x	x
CC(=O)Nc1cccc(/C(C)=N/NC(=O)c2ccc3c(c2)OCO3)c1	n	n	75	n	n
Cc1ccc(Nc2nc(CSc3nnc(-c4ccccc4C)n3C)cs2)cc1	n	n	64	n	n
N=C(SC1CC(=O)N(c2ccc(F)cc2)C1=O)N1N=C(c2ccccc2)CC1c1ccccc1 (stereo not drawn)	n	n	n	n	n
CN(Cc1cnc2nc(N)nc(N)c2n1)c1ccc(C(=O)NC(CCC(=O)O)C(=O)O)cc1 (stereo not drawn)	x	81	x	x	x
CCCS(=O)(=O)N1CCN=C1SCc1cccc(C)c1	n	n	n	n	n
Cc1ccc(NC(=O)c2ccccc2O)cc1	n	52.4	77.5	n	n
O=C(Nc1nc2c(s1)CN(Cc1ccccc1)CC2)C1CCC1	n	n	n	n	n
COc1cccc(OCC(=O)O/N=C(\N)c2ccc(OC)c(OC)c2)c1	n	n	n	n	n
COc1ccc(-c2cn3ccccc3n2)cc1OC	n	60.3	76.9	n	n
COc1cc2nc(SCc3ccc(Cl)cc3Cl)n(Cc3cccs3)c(=N)c2cc1OC	n	n	n	n	n
C#CCNC(=O)C[C@@H]1C[C@@]2(C(=O)OC)CC(C)(C)CC=C2N(Cc2ccccc2)C1=O	x	n	x	x	x
C/C(=N\Nc1ncc(Cl)cc1Cl)c1ccc(N2CCOCC2)cc1	n	n	n	n	n
O=C(Cn1ncc(Cl)c(Cl)c1=O)N1CCN(Cc2ccccc2)CC1	n	n	n	n	n
COc1cccc2cc(-c3nc(-c4cccs4)cs3)c(=O)oc12	n	n	n	n	n
CCCCCCCCN1C(=O)[C@H](CC(=O)N2CCOCC2)C[C@@]2(C(=O)OCC)CCCC=C12	x	n	x	x	x
O=C(Nc1nc2ccc(Cl)cc2s1)c1cccc(N2C(=O)CCC2=O)c1	x	n	x	x	x
CC(=O)Nc1cc(C)ns1	x	n	x	x	x
COc1ccc2cc3cc(C(=O)NCCCN4CCc5ccccc5C4)sc3nc2c1	n	n	n	n	n
Cn1c(=O)c2cc(NC(=S)NCc3ccccc3F)ccc2n1C	x	n	x	x	x
COc1ccc(OC)c(NC(=O)COc2cc(O)c3c(c2)OC(C)(C)CC3=O)c1	x	n	x	x	x
COc1ccc(-c2cc(=O)n(CCC#N)[nH]2)cc1	n	n	n	n	65
Cc1cccc(NC(=O)c2cnc3sccn3c2=O)c1	n	n	60	n	n
O=C(CN(c1cccc([N+](=O)[O-])c1)S(=O)(=O)c1ccccc1)NCc1cccnc1	x	n	x	x	n
CCCNC(=O)C1(C)CCCN(Cc2cccc(C#N)c2)C1 (stereo not drawn)	x	n	x	x	x
SMILES	PPC-1+TRAIL kill	C8 TRAIL sens	FLuc inh counter	FLuc act counter	HSP90 refold inh
CCOc1cc(C2NC(=O)NC(C)=C2C(=O)OCC2CCCCC2)ccc1O (stereo not drawn)	x	n	x	x	n
Cc1ccc(-c2cc(C(=O)n3cnc4ccccc43)c3ccccc3n2)cc1C	n	67	69	n	n
Cc1cc(C(=O)Nc2sc3c(c2C#N)CCC3)no1	n	51	66	n	n
O=C(NCCCN1CCOCC1)c1[nH]c(C(F)(F)F)nc1-c1ccccc1	x	n	x	x	x
CCN(CC)c1ccc(/C=N/O)cc1	n	n	n	n	n
CCC(=O)OCC(=O)c1cc(C)n(-c2ccc(Br)cc2)c1C	n	n	59	n	n
Cn1c2c(c(=O)n(C)c1=O)C(C(F)(F)F)(C(F)(F)F)N=C(c1ccc(Cl)cc1)N2	n	51	n	n	n
CCCCNC(=O)C1(C)CCCCN1C(=O)c1ccc2ccccc2n1 (stereo not drawn)	x	n	x	x	x
Cc1nc2c(OCc3ccc(C(F)(F)F)cc3)cccn2c1N(C)CC1CC1	x	n	x	x	x
O=C(Nc1ccncc1)c1ccc2c(c1)C(=O)N(CC1CCCO1)C2=O (stereo not drawn)	n	n	n	n	n
Clc1ccc(-c2nc3n(n2)Cc2ccccc2-3)cc1	n	58.8	58.2	n	n
COc1ccc2oc(=Nc3ccccc3)c(-c3nc4ccccc4[nH]3)cc2c1	60.6	63.4	61.4	n	n
Cn1cc(C(=O)O)c(-c2ccc3c(c2)OCCCO3)n1	x	n	x	x	n
COn1c(SCc2ccc(Cl)cc2)nc2ccccc2c1=O	n	60	n	n	n
Cc1ccc(C(=O)N/N=C\c2ccc[nH]2)cc1[N+](=O)[O-]	n	86	n	n	n
